Usually zone of inhibition stands for the extent of the growth-free halo in a diffusion test. Usually IC50 stands for the concentration at which inhibition is half-maximal.

The results in this text go back to paper PMC12394810 (RSC Advances, 2025).

Holding throughout (type): cell-based
Assay [1] relates to Candida albicans MTCC 227. The experiment in a line: Agar well diffusion, antifungal. The note with it: for zone of inhibition at 1000 µg/mL: Candida albicans, MTCC227, 18 h, read-out: Zone of inhibition Candida albicans. The essentials: (§1)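 Fungal strains kept like the bacteria (Mueller–Hinton media) but at 30 °C. Agar well diffusion per CLSI (2012): inoculum spread over the agar, 6–8 mm wells punched, and 20–100 μL test compound added per well. Plates incubated at 30 °C and zone of inhibition diameter read in mm.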
For orientation: Agar diffusion results depend on both activity and mobility in agar.

Assay [2] has as its system DU145 (human prostate cell line). The experiment in a line: MTT cytotoxicity assay, DU145. The note with it: DU-145, 48 h, read-out: IC50 DU145. The essentials: (§2)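 ATCC cells grown in DMEM with 10% FBS, 2 mM L-glutamine and 100 μg/mL penicillin–streptomycin at 37 °C, 5% CO2. Medium refreshed, 10 μL of 12 mM MTT stock added, then 4 h in the dark at 37 °C. Formazan dissolved in DMSO and read at 570 nm against media-only blanks. Three independent experiments; IC50 by linear regression.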

Assay [3] has as its system Staphylococcus aureus MTCC 96. Description: Agar well diffusion, antibacterial. The conditions noted are these: 1 mg/mL, 18 hrs. The essentials: (§3)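 Agar well diffusion per CLSI (2012). Bacteria grown on Mueller–Hinton agar and kept in Mueller–Hinton broth at 37 °C for 24 h. Inoculum spread evenly over the agar, 6–8 mm wells punched, and each well loaded with 20–100 μL test compound. Plates incubated at 37 °C and zones of inhibition measured in mm.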

Assay [4] relates to HEK-293 (human embryonic kidney cell line). Description: MTT cytotoxicity assay, HEK-293. The note with it: HEK293, 48 h, read-out: IC50 HEK-293. (In general: Tetrazolium assays rely on reduction of a dye to a coloured formazan, in cell work by metabolically active cells.)
Assay [5] has as its system Klebsiella pneumoniae MTCC 109. The experiment in a line: Agar well diffusion, antibacterial. The conditions noted are these: 1 mg/mL, 18 hrs. The essentials:
as §3

Assay [6] concerns Bacillus subtilis MTCC 121. Description: Agar well diffusion, antibacterial. The conditions noted are these: 1 mg/mL, 18 hrs. The method in brief: as §3
For assay [7], the system named is HepG2 (Human hematoma cell line). The experiment in a line: MTT cytotoxicity assay, HEPG2. The note with it: HepG2, 48 h, read-out: IC50 HEPG2. The method in brief: as §2
Assay [8] has as its system Escherichia coli MTCC 730. The experiment in a line: Agar well diffusion, antibacterial. The note with it: 1 mg/mL, 18 hrs. The essentials:
as §3

In assay [9] the test system is SKBR-3 (human breast cancer cell line). The experiment in a line: MTT cytotoxicity assay, SKBR-3. The conditions noted are these: SK-BR-3, 48 h, read-out: IC50 SKBR-3. The method in brief: as §2
Assay [10] concerns Candida tropicalis MTCC 230. Description: Agar well diffusion, antifungal. The conditions noted are these: 1 mg/mL, 18 hrs. The essentials: as §1

The structures appear in SMILES notation.

With `O=C/C=C/c1ccccc1` [Compound 1, (E)-3-phenylprop-2-enal, reference compound], in assay [1], the zone of inhibition at 1000 µg/mL was 11 mm. For the same molecule, the IC50 came out at 22.4 ± 1.6 µM in [2], 20.6 ± 1 µM in [4], 21.8 ± 1 µM in assay [7] and 13.9 ± 1.6 µM in [9]. Further, in assay [3], the “Zone of inhibition Staphylococcus aureus” value is 7–8 mm. Moreover, the “Zone of inhibition Klebsiella pneumoniae” value in assay [5] is 7–8 mm. The “Zone of inhibition Bacillus subtilis” value in [6] was 7–8 mm. The “Zone of inhibition Escherichia coli” value in assay [8] was 7–8 mm.

As to `CCCCCCOc1ccccc1C(=O)/C=C/C=C/c1ccccc1` [Compound 5l, (2E,4E)-1-(2-(Hexyloxy)phenyl)-5-phenylpenta-2,4-dien-1-one], the “Zone of inhibition Candida albicans” value in [1] (1 mg/mL, 18 hrs) is on record as “showed activity”. For the same molecule, the zone of inhibition at 1000 µg/mL in assay [1] came out at 8 mm. For the same molecule, the 50% inhibitory concentration (IC50) stood at 29 ± 2.1 µM in assay [2], 98 ± 10.1 µM in assay [4], 46.7 ± 2.2 µM in assay [7] and 23.5 ± 4.1 µM in assay [9]. Besides, the “Zone of inhibition Candida tropicalis” value in assay [10] is recorded as “showed activity”.
